Measurements as given in ChEMBL document CHEMBL4138303, “Discovery and in Vitro Optimization of 3-Sulfamoylbenzamides as ROMK Inhibitors” (ACS Med Chem Lett, 2018).
Substitutions are numbered along the chain they refer to. Calls of active or inactive are those of the source. The rule behind the calls is not given here.

Legend:
[1] = target: Voltage-gated inwardly rectifying potassium channel KCNH2 (Homo sapiens, UniProt Q12809); assay: Displacement of fluorescent-labelled dofetilide from human ERG expressed in HEK293 cell membrane homogenates; format: cell membranes
Voltage-gated inwardly rectifying potassium channel KCNH2, sequence (Q12809 whole entry): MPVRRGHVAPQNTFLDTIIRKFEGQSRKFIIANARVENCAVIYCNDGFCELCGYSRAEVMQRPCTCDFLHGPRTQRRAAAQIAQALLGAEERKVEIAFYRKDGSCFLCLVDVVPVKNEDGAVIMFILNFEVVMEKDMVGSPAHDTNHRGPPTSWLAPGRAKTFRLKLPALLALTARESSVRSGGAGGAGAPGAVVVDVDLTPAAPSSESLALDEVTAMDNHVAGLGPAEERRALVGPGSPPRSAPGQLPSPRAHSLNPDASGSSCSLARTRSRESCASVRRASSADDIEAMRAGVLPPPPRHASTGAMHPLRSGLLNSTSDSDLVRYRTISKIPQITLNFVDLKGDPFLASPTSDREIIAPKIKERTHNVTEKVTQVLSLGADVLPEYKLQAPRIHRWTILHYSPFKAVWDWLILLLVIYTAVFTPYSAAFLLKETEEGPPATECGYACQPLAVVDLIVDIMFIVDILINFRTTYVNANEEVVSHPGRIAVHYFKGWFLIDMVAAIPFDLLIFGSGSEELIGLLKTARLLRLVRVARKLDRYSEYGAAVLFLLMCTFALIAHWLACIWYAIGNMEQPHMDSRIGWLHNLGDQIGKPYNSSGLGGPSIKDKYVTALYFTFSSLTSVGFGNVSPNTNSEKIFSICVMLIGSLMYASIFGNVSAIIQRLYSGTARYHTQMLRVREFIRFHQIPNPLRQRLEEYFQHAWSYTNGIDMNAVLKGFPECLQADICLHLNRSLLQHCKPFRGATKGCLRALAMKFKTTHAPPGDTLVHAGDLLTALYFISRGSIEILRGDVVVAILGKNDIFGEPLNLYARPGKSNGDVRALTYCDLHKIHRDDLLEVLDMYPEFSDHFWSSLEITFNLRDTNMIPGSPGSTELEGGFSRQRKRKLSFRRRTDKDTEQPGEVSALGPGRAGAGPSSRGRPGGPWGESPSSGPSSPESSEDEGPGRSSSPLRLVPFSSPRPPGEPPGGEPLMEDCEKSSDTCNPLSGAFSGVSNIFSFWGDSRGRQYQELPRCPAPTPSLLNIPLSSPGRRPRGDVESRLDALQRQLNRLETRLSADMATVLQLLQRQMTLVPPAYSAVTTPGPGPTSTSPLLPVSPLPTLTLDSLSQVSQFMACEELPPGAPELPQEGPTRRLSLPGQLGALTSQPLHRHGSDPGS
How it was run: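 Ki from displacement of a fluorescently labelled dofetilide derivative from membrane homogenates of HEK-293 cells stably expressing hERG (Kv11.1).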

[2] = Apparent intrinsic clearance in human liver microsomes; format: ADME, microsome; settings: read-out: CLH(app)
[3] = Octanol-sodium phosphate buffer partition coefficient, log D of the compound at pH 7.4 by shake flask method; format: physicochemical
[4] = target: T1, ATP-sensitive inward rectifier potassium channel 1 (Homo sapiens, UniProt P48048); assay: Inhibition of human ROMK2 expressed in HEK293 cells after 20 mins by Thallos-AM dye based fluorescence assay; format: cell-based
T1 sequence (P48048 whole entry): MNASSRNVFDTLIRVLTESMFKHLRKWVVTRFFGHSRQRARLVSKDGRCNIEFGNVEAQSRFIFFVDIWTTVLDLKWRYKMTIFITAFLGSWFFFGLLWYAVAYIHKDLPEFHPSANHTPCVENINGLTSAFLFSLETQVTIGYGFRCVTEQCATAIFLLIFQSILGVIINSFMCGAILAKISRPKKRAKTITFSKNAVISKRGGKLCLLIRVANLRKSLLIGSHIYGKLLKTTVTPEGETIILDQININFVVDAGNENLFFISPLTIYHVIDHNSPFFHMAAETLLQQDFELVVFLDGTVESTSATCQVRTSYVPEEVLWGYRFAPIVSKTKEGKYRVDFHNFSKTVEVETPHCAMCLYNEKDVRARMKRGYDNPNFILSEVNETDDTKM

[5] = Apparent permeability in MDCK2-LE cells; format: ADME, cell-based, Canis lupus familiaris, MDCK-II; settings: dog
[6] = target: T2, ATP-sensitive inward rectifier potassium channel 1 (Rattus norvegicus, UniProt P35560); assay: Inhibition of rat ROMK1 expressed in HEK293 cells after 20 mins by Thallos-AM dye based fluorescence assay; format: cell-based
T2 sequence (P35560 whole entry): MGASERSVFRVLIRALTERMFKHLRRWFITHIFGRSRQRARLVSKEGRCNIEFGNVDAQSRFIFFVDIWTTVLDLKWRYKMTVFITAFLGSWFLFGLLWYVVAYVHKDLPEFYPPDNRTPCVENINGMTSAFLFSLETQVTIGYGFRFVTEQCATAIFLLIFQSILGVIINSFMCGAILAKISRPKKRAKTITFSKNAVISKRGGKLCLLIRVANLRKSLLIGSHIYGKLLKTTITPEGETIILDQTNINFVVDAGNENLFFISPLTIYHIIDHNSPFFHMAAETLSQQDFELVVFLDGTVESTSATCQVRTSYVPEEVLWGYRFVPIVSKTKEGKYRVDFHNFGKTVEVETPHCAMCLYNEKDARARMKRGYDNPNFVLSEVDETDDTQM
How it was run: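 Thallium (Tl+) flux assay against rat ROMK1, with concentration-response testing up to 30 µM. IC50 values are geometric means of n≥3 replicates unless otherwise indicated and are also reported as pIC50±SD.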

[7] = target: T1, ATP-sensitive inward rectifier potassium channel 1; assay: (§1) Inhibition of human ROMK1 expressed in HEK293 cells after 20 mins by Thallos-AM dye based fluorescence assay; format: cell-based
How it was run: (§2)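 Tl+ flux assay on human or rat ROMK1, run as concentration-response. IC50 is the geometric mean of n≥3 replicates, also given as pIC50±SD. Rat ROMK1 testing went up to 30 µM.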

[8] = target: T3, ATP-sensitive inward rectifier potassium channel 1 (Homo sapiens) (UniProt P48048); assay: as §1; format: cell-based; how it was run: as §2
T3 sequence (whole entry): T1 sequence (P48048 whole entry)

[9] = target: T1, ATP-sensitive inward rectifier potassium channel 1; assay: Inhibition of human ROMK1 expressed in HEK293 cells at -75 mV holding potential by whole cell patch clamp method; format: cell-based
How it was run: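 Whole-cell patch clamp on human ROMK1. IC50 comes from a global fit to a five-point concentration-response curve with n≥4 per concentration, reported with 95% CI.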

[10] = target: T4, ATP-sensitive inward rectifier potassium channel 10 (Homo sapiens) (UniProt P78508); assay: Inhibition of Kir4.1 (unknown origin) expressed in CHO cells at 10 uM at -75 mV holding potential by whole cell patch clamp method relative to control; format: cell-based
T4 sequence (whole entry): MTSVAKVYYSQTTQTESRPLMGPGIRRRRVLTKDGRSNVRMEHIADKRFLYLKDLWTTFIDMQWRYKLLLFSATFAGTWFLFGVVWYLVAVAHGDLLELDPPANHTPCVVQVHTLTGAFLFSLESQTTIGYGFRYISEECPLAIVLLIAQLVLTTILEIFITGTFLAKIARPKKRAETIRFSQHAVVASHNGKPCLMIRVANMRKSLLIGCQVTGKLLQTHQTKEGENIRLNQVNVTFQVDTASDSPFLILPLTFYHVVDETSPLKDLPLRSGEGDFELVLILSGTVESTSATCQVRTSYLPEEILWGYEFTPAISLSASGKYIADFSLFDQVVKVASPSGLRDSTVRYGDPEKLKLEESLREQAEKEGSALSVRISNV
How it was run: (§3)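 Whole-cell patch-clamp recordings in CHO cells stably expressing either Kir2.1 or Kir4.1.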

[11] = target: T5, Kir2.1 (inward rectifier potassium channel 2) (Homo sapiens, UniProt P63252); assay: Inhibition of Kir2.1 (unknown origin) expressed in CHO cells at 10 uM at -75 mV holding potential by whole cell patch clamp method relative to control; format: cell-based; settings: CHO cells expressing Kir2.1; how it was run: as §3
T5 sequence (P63252 whole entry): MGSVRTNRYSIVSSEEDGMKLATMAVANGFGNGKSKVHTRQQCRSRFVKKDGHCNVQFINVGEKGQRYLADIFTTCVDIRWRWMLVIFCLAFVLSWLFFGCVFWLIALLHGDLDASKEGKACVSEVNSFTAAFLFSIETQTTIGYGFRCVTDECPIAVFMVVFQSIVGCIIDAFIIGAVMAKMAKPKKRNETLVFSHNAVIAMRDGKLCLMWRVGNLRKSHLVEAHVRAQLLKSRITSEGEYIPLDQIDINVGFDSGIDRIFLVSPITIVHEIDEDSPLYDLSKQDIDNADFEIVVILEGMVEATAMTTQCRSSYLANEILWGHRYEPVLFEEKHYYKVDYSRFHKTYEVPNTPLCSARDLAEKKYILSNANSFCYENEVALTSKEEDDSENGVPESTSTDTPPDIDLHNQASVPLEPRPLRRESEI

[12] = target: T6, ATP-sensitive inward rectifier potassium channel 1 (Rattus norvegicus) (UniProt P35560); assay: Inhibition of rat ROMK2 expressed in HEK293 cells at -75 mV holding potential by whole cell patch clamp method; format: cell-based
T6 sequence (whole entry): T2 sequence (P35560 whole entry)

[13] = system: T7, ATP-sensitive inward rectifier potassium channel 1 (Homo sapiens), P48048 [K80M]; assay: Inhibition of human Kir1.1 K80M mutant expressed in HEK293 cells at 100 to 300 nM at -75 mV holding potential by whole cell patch clamp method; format: cell-based
T7 sequence (whole entry): T1 sequence (P48048 whole entry) with K80M
How it was run: (§4)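 Whole-cell currents were recorded under voltage clamp in HEK293 cells transiently expressing human ROMK K80M or the human ROMK K80M/N171D double mutant.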

[14] = system: T8, ATP-sensitive inward rectifier potassium channel 1 (Homo sapiens), P48048 [N171D]; assay: Inhibition of human Kir1.1 N171D mutant expressed in HEK293 cells at 100 to 300 nM at -75 mV holding potential by whole cell patch clamp method; format: cell-based; how it was run: as §4
T8 sequence (whole entry): T1 sequence (P48048 whole entry) with N171D

[15] = octanol/sodium phosphate buffer, read-out: logD

Row | Compound | Ki [1] | CLint scaled [2] | logD [3, 15] | IC50 [4] | Papp ([5]; MDCK, read-out: Papp) | IC50 [6] | IC50 ([7]; read-out: IC50) | also measured
1 | Cc1ccc(C(=O)NCc2cn(C)nn2)cc1S(=O)(=O)Nc1ccc(Cl)cc1 | > 40000 nM | < 9 mL/min/kg | 2.9 | 86 nM | 19 ×10⁻⁶ cm/s |  |  | 
2 | COc1ccc(C(=O)NC(C)c2cnn(C)n2)cc1S(=O)(=O)Nc1ccc(Cl)cc1 (single isomer, unassigned; (+)) | > 40000 nM |  |  | 13000 nM |  |  |  | logD ([3]; octanol/water): 2.7; Papp ([5]; mdck-ii): 11 ×10⁻⁶ cm/s
3 | Cc1noc(CNC(=O)c2ccc(C)c(S(=O)(=O)Nc3ccc(-c4ccno4)cc3)c2)n1 | > 40000 nM | 25 mL/min/kg | 2.3 | 110 nM | 6 ×10⁻⁶ cm/s |  |  | 
4 | Cc1noc(CNC(=O)c2ccc(C)c(S(=O)(=O)Nc3ccc(Cl)cc3)c2)n1 | > 40000 nM | 35 mL/min/kg | 3 | 85 nM | 19 ×10⁻⁶ cm/s | > 30000 nM | 777 nM | inhibition [8]: Dose-dependent effect; IC50 [9]: 62 nM
5 | Cc1ccc(NS(=O)(=O)c2cccc(C(=O)NCc3nc(C)no3)c2)cc1 | > 40000 nM | 9 mL/min/kg | 2.3 | 17000 nM | 22 ×10⁻⁶ cm/s |  |  | 
6 | O=[N+]([O-])c1ccc2nc(COCc3nc4ccc([N+](=O)[O-])cc4[nH]3)[nH]c2c1 |  |  |  |  |  | 420 nM | 744 nM | 
7 | COc1ccc(C(=O)NC(C)c2cnn(C)n2)cc1S(=O)(=O)Nc1ccc(Cl)cc1 (single isomer, unassigned; (-)) [listing 1 of 2 here] | 28000 nM | < 8 mL/min/kg | 2.6 | 160 nM | 16 ×10⁻⁶ cm/s | > 30000 nM | 391 nM | IC50 [9]: 61 nM
8 | Cc1ccc(NS(=O)(=O)c2cc(C(=O)NCc3cccnc3)ccc2C)cc1 | > 40000 nM | 120 mL/min/kg | 3 | 6500 nM | 15 ×10⁻⁶ cm/s |  |  | inhibition [10]: 19%; inhibition at 10 µM [11]: 13%
9 | COc1ccc(C(=O)NCc2nc(C)no2)cc1S(=O)(=O)Nc1ccc(C)cc1 | > 40000 nM | 10 mL/min/kg | 2.3 | 1300 nM | 8 ×10⁻⁶ cm/s |  |  | 
10 | Cc1ccc(C(=O)NCc2cn(C)nn2)cc1S(=O)(=O)Nc1ccc(-c2ccno2)cc1 | > 40000 nM | < 8 mL/min/kg | 2.4 | 280 nM | 12 ×10⁻⁶ cm/s | > 30000 nM | 1040 nM | IC50 ([7]; read-out: pIC50 (converted)): 1260 nM; inhibition [8]: Dose-dependent effect; IC50 [9]: 104 nM; inhibition [12]: inactive
11 | Cc1noc(CNC(=O)c2ccc(C)c(S(=O)(=O)Nc3ccc(-c4cnco4)cc3)c2)n1 | > 40000 nM | 69 mL/min/kg | 2.2 | 35 nM | 10 ×10⁻⁶ cm/s |  |  | 
12 | COc1ccc(C(=O)NC(C)c2cnn(C)n2)cc1S(=O)(=O)Nc1ccc(Cl)cc1 (single isomer, unassigned; (-)) [listing 2 of 2 here] |  |  |  |  |  |  |  | inhibition [13]: Active; inhibition [8]: Dose-dependent effect; inhibition [12]: inactive; inhibition [14]: Active
13 | Cc1ccc(NS(=O)(=O)c2cc(C(=O)NCc3nc(C)no3)ccc2C)cc1 | > 40000 nM | 30 mL/min/kg | 2.7 | 440 nM | 20 ×10⁻⁶ cm/s |  |  | 
